Assay results as given in ChEMBL document CHEMBL3351896, “Small Molecule that Reverses Dexamethasone Resistance in T-cell Acute Lymphoblastic Leukemia (T-ALL)” (ACS Med Chem Lett, 2014).
The source made the active and inactive calls. No cut-off for these calls is given here.

Assays:
[1] = test system: CUTLL1; test: Effect on TSC22D3 gene expression in human CUTLL1 cells in presence of 1 uM dexamethasone at 30 uM after 24 hrs by microarray method; format: functional, cell-based
In short: (§1)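 Human CUTLL1 T-ALL cells exposed for 24 h to vehicle (DMSO), dexamethasone alone (1 μM), test compound alone (30 μM), or dexamethasone 1 μM plus compound 30 μM, each in triplicate. Expression profiled by microarray. Glucocorticoid-regulated gene sets from ALL patients on glucocorticoid therapy scored by GSEA. Leading-edge genes compared between the combination and dexamethasone alone.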

[2] = test system: CUTLL1; test: Growth inhibition of human CUTLL1 cells at 50 uM in presence of deferoxamine after 48 hrs by alamar blue assay; format: functional, cell-based
[3] = test system: CUTLL1; test: Effect on SKP2 gene expression in human CUTLL1 cells in presence of 1 uM dexamethasone at 30 uM after 24 hrs by microarray method; format: functional, cell-based; in short: as §1
[4] = test system: CUTLL1; test: Effect on NME1 gene expression in human CUTLL1 cells in absence of 1 uM dexamethasone at 30 uM after 24 hrs by microarray method; format: functional, cell-based
In short: (§2)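 CUTLL1 T-ALL cells exposed 24 h to vehicle (DMSO), dexamethasone alone (1 μM), test agent alone (30 μM), or dexamethasone (1 μM) plus test agent (30 μM), in triplicate. Expression profiled by microarray. Leading-edge genes from GSEA were compared between the dexamethasone-plus-agent and dexamethasone-alone groups, using glucocorticoid-regulated gene sets from ALL patients on glucocorticoid therapy.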

[5] = test system: CUTLL1; test: Effect on PCNA gene expression in human CUTLL1 cells in absence of 1 uM dexamethasone at 30 uM after 24 hrs by microarray method; format: functional, cell-based; in short: as §2
[6] = test system: CUTLL1; test: Effect on ATAD2 gene expression in human CUTLL1 cells in presence of 1 uM dexamethasone at 30 uM after 24 hrs by microarray method; format: functional, cell-based; in short: as §2
[7] = test system: CUTLL1; test: Effect on NHP2 gene expression in human CUTLL1 cells in absence of 1 uM dexamethasone at 30 uM after 24 hrs by microarray method; format: functional, cell-based; in short: as §2
[8] = test system: CUTLL1; test: Effect on CDC25A gene expression in human CUTLL1 cells in presence of 1 uM dexamethasone at 30 uM after 24 hrs by microarray method; format: functional, cell-based; in short: as §2
[9] = test system: CUTLL1; test: Effect on ZWINT gene expression in human CUTLL1 cells in presence of 1 uM dexamethasone at 30 uM after 24 hrs by microarray method; format: functional, cell-based; in short: as §1
[10] = test system: CUTLL1; test: Effect on RAD51AP1 gene expression in human CUTLL1 cells in presence of 1 uM dexamethasone at 30 uM after 24 hrs by microarray method; format: functional, cell-based; in short: as §1
[11] = test system: CUTLL1; test: Effect on GINS2 gene expression in human CUTLL1 cells in presence of 1 uM dexamethasone at 30 uM after 24 hrs by microarray method; format: functional, cell-based; in short: as §2
[12] = test system: CUTLL1; test: Effect on RANBP1 gene expression in human CUTLL1 cells in presence of 1 uM dexamethasone at 30 uM after 24 hrs by microarray method; format: functional, cell-based; in short: as §1
[13] = test system: CUTLL1; test: Effect on NHP2 gene expression in human CUTLL1 cells in presence of 1 uM dexamethasone at 30 uM after 24 hrs by microarray method; format: functional, cell-based; in short: as §2
[14] = test system: CUTLL1; test: Effect on CHAF1A gene expression in human CUTLL1 cells in presence of 1 uM dexamethasone at 30 uM after 24 hrs by microarray method; format: functional, cell-based; in short: as §2
[15] = test system: CUTLL1; test: Effect on ALYREF gene expression in human CUTLL1 cells in absence of 1 uM dexamethasone at 30 uM after 24 hrs by microarray method; format: functional, cell-based; in short: as §2
[16] = test system: CUTLL1; test: Effect on SKP2 gene expression in human CUTLL1 cells in absence of 1 uM dexamethasone at 30 uM after 24 hrs by microarray method; format: functional, cell-based; in short: as §1
[17] = target: Gamma-secretase (Homo sapiens) (UniProt Q96BI3+Q9NZ42+Q8WW43+P49768+Q92542+P49810); test: Inhibition of gamma secretase in human CUTLL1 cells assessed as effect on NOTCH cleavage level at 25 uM after 24 hrs by Western blotting; format: cell-based
In short: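 Western blot of intracellular NOTCH (ICN) in CUTLL1 cells after 24 h exposure to compound alone or with 1 μM dexamethasone. The γ-secretase inhibitor Compound E (100 nM) plus dexamethasone was the reference treatment.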

[18] = test system: CUTLL1; test: Effect on BCCIP gene expression in human CUTLL1 cells in absence of 1 uM dexamethasone at 30 uM after 24 hrs by microarray method; format: functional, cell-based; in short: as §2
[19] = test system: CUTLL1; test: Effect on PAICS gene expression in human CUTLL1 cells in absence of 1 uM dexamethasone at 30 uM after 24 hrs by microarray method; format: functional, cell-based; in short: as §2
[20] = test system: CUTLL1; test: Effect on POLE2 gene expression in human CUTLL1 cells in absence of 1 uM dexamethasone at 30 uM after 24 hrs by microarray method; format: functional, cell-based; in short: as §1
[21] = test system: CUTLL1; test: Increase in GR expression in human CUTLL1 cells at 25 to 50 uM in presence of 1 uM dexamethasone and 1 uM […] and glucocorticoid receptor antagonist RU486 after 24 hrs by Western blotting method; format: functional, cell-based
In short: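 CUTLL1 cells exposed to compound (25 or 50 μM) alone, with 1 μM dexamethasone, or with dexamethasone plus 1 μM RU486, for 6 or 24 h. GR measured as protein by Western blot and as transcript by RT-qPCR.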

[22] = test system: CUTLL1; test: Effect on RPS14 gene expression in human CUTLL1 cells in absence of 1 uM dexamethasone at 30 uM after 24 hrs by microarray method; format: functional, cell-based; in short: as §1
[23] = test system: CUTLL1; test: Growth inhibition of human CUTLL1 cells at 50 uM in presence of MG262 after 48 hrs by alamar blue assay; format: functional, cell-based
[24] = test system: CUTLL1; test: Effect on BCCIP gene expression in human CUTLL1 cells in presence of 1 uM dexamethasone at 30 uM after 24 hrs by microarray method; format: functional, cell-based; in short: as §2
[25] = test system: CUTLL1; test: Effect on CDC25A gene expression in human CUTLL1 cells in absence of 1 uM dexamethasone at 30 uM after 24 hrs by microarray method; format: functional, cell-based; in short: as §2
[26] = test system: CUTLL1; test: Growth inhibition of human CUTLL1 cells at 50 uM in presence of camptothecin after 48 hrs by alamar blue assay; format: functional, cell-based
[27] = test system: CUTLL1; test: Effect on E2F7 gene expression in human CUTLL1 cells in presence of 1 uM dexamethasone at 30 uM after 24 hrs by microarray method; format: functional, cell-based; in short: as §2
[28] = test system: CUTLL1; test: Growth inhibition of human CUTLL1 cells at 12.5 to 50 uM in presence of 1 uM dexamethasone and 1 uM […] and glucocorticoid receptor antagonist RU486 after 48 hrs by alamar blue assay; format: functional, cell-based
In short: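 CUTLL1 cells treated for 48 h with compound, with or without dexamethasone 1 μM and RU486 1 μM. Growth inhibition read out by alamar blue.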

[29] = test system: CUTLL1; test: Effect on BTG1 gene expression in human CUTLL1 cells in presence of 1 uM dexamethasone at 30 uM after 24 hrs by microarray method; format: functional, cell-based; in short: as §2
[30] = test system: CUTLL1; test: Effect on DDIT4 gene expression in human CUTLL1 cells in absence of 1 uM dexamethasone at 30 uM after 24 hrs by microarray method; format: functional, cell-based; in short: as §2
[31] = test system: CUTLL1; test: Effect on SMC2 gene expression in human CUTLL1 cells in absence of 1 uM dexamethasone at 30 uM after 24 hrs by microarray method; format: functional, cell-based; in short: as §1
[32] = test system: CUTLL1; test: Effect on RUVBL1 gene expression in human CUTLL1 cells in presence of 1 uM dexamethasone at 30 uM after 24 hrs by microarray method; format: functional, cell-based; in short: as §1

SMILES: Nc1ncc(-c2ccncc2)c(C2CC2)n1
- Activity [1]: Active
- growth inhibition (GI) [2]: inactive
- Activity [3]: Active
- Activity [4]: inactive
- Activity [5]: inactive
- Activity [6]: Active
- Activity [7]: inactive
- Activity [8]: Active
- Activity [9]: Active
- Activity [10]: Active
- Activity [11]: Active
- Activity [12]: Active
- Activity [13]: Active
- Activity [14]: Active
- Activity [15]: inactive
- Activity [16]: inactive
- inhibition [17]: inactive
- Activity [18]: inactive
- Activity [19]: inactive
- Activity [20]: inactive
- Activity [21]: inactive
- Activity [22]: inactive
- growth inhibition (GI) [23]: inactive
- Activity [24]: Active
- Activity [25]: inactive
- growth inhibition (GI) [26]: inactive
- Activity [27]: Active
- growth inhibition (GI) [28]: inactive
- Activity [29]: Active
- Activity [30]: inactive
- Activity [31]: inactive
- Activity [32]: Active
